Experiment [1] concerns the target T1, NUAK family SNF1-like kinase 1 (Homo sapiens) (UniProt O60285).
T1 sequence (whole entry): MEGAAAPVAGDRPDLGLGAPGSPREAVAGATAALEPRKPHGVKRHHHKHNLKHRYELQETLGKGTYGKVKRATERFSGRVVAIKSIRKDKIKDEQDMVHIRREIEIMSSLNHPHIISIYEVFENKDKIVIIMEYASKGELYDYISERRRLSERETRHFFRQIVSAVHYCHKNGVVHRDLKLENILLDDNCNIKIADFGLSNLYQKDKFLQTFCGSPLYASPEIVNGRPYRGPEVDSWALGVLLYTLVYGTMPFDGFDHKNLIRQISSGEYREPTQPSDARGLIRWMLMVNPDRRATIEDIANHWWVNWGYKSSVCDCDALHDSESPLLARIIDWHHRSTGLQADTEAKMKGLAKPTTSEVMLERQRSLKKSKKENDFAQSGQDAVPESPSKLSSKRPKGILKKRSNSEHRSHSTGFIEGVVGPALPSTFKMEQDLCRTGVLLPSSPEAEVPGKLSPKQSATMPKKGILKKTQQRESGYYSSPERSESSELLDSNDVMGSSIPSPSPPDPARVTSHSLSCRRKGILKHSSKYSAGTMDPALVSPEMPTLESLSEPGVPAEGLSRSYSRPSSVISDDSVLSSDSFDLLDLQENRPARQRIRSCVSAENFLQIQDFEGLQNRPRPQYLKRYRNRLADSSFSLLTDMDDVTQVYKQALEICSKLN
Description: Inhibition of ARK5 (unknown origin) assessed as residual activity at 1000 nM by KINOMEscan analysis relative to control.

The target of experiment [2] is T2, Tyrosine-protein kinase JAK3 (Homo sapiens) (UniProt P52333).
T2 sequence (whole entry): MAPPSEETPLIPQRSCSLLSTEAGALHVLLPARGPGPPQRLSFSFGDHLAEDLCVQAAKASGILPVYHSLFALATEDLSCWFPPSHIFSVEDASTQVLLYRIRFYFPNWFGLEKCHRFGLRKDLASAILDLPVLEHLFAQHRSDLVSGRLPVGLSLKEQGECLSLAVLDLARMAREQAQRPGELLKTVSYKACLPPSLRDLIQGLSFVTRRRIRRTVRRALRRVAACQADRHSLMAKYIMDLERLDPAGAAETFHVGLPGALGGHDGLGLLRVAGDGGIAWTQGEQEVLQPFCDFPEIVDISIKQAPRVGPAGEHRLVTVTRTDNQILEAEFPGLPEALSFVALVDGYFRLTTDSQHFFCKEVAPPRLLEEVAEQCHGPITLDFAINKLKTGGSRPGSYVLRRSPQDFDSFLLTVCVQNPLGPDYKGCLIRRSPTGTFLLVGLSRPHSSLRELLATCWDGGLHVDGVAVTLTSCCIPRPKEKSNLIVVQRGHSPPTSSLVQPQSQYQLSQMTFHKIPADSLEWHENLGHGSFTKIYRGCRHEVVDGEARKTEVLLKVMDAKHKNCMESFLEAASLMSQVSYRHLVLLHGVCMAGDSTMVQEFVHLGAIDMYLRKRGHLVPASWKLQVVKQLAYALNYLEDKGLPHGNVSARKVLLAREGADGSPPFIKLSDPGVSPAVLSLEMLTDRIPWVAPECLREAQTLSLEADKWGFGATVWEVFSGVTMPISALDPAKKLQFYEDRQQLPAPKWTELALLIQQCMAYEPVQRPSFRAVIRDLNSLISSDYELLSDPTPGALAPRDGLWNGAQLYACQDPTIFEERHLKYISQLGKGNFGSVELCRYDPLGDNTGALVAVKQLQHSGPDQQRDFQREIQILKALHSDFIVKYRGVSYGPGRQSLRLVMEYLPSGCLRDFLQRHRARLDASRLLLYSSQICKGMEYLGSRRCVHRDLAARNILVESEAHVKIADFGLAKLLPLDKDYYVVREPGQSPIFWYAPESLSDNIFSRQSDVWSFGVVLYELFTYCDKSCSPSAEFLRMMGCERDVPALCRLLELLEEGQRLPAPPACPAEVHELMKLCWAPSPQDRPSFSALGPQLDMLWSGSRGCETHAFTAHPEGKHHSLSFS
Description: Inhibition of JAK3 JH1 catalytic domain (unknown origin) assessed as residual activity at 1000 nM by KINOMEscan analysis relative to control.

For experiment [3], the target named is Serine/threonine-protein kinase SIK3 (Homo sapiens) (UniProt Q9Y2K2). Nature of the experiment: Inhibition of QSK (unknown origin) assessed as residual activity at 1000 nM by KINOMEscan analysis relative to control.
Sequence of Serine/threonine-protein kinase SIK3 (Homo sapiens) (Q9Y2K2 whole entry, looked up): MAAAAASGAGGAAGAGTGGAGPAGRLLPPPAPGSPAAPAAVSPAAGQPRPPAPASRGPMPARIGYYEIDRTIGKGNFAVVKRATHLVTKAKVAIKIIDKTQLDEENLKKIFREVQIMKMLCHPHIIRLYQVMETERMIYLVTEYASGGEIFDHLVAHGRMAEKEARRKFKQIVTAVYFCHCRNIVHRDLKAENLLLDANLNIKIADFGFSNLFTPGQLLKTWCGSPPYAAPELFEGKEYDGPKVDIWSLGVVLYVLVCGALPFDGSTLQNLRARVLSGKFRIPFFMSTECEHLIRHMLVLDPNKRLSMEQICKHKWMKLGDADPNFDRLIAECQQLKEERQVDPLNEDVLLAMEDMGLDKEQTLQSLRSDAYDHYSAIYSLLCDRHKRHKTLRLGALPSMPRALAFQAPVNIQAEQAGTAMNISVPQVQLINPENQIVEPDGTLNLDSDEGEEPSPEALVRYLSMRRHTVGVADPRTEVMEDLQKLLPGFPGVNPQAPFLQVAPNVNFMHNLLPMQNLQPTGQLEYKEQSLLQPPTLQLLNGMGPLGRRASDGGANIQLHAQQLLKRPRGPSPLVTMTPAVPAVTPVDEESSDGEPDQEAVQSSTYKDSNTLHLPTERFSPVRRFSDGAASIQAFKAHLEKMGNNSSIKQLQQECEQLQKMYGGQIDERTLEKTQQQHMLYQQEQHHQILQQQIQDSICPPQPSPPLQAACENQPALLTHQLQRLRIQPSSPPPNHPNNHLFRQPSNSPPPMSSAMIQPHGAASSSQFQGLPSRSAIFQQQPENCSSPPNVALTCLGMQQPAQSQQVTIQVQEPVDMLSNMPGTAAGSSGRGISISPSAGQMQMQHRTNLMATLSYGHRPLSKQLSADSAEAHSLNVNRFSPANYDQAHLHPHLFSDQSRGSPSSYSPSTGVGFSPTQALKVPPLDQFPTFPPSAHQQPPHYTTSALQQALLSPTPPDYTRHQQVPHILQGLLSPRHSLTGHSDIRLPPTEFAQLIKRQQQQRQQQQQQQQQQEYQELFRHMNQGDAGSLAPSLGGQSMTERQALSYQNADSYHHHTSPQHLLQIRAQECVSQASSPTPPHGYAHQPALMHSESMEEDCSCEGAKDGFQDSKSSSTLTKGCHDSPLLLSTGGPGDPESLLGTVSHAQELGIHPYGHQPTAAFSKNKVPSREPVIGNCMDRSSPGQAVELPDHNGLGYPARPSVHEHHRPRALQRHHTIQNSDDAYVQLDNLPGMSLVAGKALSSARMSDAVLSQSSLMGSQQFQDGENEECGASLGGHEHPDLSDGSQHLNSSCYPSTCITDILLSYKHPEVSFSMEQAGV
Experiment [4] addresses Serine/threonine-protein kinase RIO2 (Homo sapiens) (UniProt Q9BVS4). Nature of the experiment: Inhibition of RIOK2 (unknown origin) assessed as residual activity at 1000 nM by KINOMEscan analysis relative to control.
Experiment [5] deals with T3, Serine/threonine-protein kinase TAO3 (Homo sapiens) (UniProt Q9H2K8).
T3 sequence (whole entry): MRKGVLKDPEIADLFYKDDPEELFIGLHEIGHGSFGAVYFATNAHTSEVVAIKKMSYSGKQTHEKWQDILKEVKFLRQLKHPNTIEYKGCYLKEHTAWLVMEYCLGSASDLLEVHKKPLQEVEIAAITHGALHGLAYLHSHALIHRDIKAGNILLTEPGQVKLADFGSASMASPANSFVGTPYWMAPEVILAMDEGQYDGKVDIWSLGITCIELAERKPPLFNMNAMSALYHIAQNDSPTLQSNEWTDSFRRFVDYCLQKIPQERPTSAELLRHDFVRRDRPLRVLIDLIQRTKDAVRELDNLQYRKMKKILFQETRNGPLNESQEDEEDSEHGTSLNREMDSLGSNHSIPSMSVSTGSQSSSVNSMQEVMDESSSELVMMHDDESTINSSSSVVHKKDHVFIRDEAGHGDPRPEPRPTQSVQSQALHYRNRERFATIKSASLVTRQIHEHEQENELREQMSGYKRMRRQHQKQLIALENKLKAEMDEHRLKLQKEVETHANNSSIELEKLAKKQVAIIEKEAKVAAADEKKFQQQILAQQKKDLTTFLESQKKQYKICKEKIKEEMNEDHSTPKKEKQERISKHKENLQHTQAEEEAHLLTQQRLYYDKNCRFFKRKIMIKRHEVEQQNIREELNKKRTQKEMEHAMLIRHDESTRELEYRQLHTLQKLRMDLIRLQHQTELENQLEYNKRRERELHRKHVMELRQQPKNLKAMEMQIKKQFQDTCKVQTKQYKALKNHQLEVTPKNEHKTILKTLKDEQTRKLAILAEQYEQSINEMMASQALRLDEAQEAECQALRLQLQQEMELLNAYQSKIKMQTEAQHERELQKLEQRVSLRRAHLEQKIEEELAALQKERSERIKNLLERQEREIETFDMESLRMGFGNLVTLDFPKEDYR
Description: Inhibition of TAOK3 (unknown origin) assessed as residual activity at 1000 nM by KINOMEscan analysis relative to control.

The next experiment has as its system NCI-H358. Nature of the experiment: Antiproliferative activity against human NCI-H358 cells assessed as inhibition of cell viability incubated for 72 hrs by Cell Titer Glo assay. Type of experiment: functional, cell-based. The note with it: NCI-H358, 72 h. The procedure, abridged: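 NCI-H358 cells (KRAS G12C mutant) were sourced from ATCC.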
In general terms: In ATP-based viability assays light output follows the ATP content of the culture.

Sequence of Serine/threonine-protein kinase RIO2 (Homo sapiens) (Q9BVS4 whole entry, looked up): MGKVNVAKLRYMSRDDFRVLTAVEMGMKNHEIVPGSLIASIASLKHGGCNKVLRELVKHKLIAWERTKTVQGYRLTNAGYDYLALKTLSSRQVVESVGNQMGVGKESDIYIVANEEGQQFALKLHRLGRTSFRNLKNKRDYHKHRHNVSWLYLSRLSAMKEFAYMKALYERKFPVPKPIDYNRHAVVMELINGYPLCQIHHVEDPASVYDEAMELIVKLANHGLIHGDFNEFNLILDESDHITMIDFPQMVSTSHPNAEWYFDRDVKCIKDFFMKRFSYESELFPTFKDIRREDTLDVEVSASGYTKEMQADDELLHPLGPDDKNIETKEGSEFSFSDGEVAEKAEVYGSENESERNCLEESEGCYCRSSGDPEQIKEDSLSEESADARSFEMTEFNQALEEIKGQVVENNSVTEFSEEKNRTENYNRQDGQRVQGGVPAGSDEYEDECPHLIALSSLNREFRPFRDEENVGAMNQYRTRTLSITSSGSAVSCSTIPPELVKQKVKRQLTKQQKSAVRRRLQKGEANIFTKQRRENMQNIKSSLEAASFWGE

The term IC50 denotes the concentration needed to halve the response being measured. On to `COc1cc2nc(C)nc(N[C@H](C)c3cccc(-c4cn[nH]c4)c3)c2cc1OC`, for which the Activity in experiment [1] is 100%; in experiment [2], 100%; in experiment [3], 83%; in experiment [4], 61%; in experiment [5] it was 100%. Further, the 50% inhibitory concentration (IC50) in the experiment on NCI-H358 is 13.6 µM.

`COc1cc2ncnc(N[C@H](C)c3cccc4ccccc34)c2cc1OC`: the Activity in experiment [1] was 83%; in experiment [2], 81%; in experiment [3], 84%; in experiment [4] it was 82%; in experiment [5], 79%.

Consider `CNCc1ccccc1-c1csc([C@@H](C)Nc2nc(C)nc3cc(OC)c(OC)cc23)c1` [BAY-293], for which the IC50 in the experiment on NCI-H358 came to 3.48 µM.

For the origin of these results see ChEMBL document CHEMBL5678818, “Discovery of potent SOS1 inhibitors that block RAS activation via disruption of the RAS-SOS1 interaction” (Proc Natl Acad Sci U S A, 2019).
